Screening results deposited in PubChem by The Scripps Research Institute Molecular Screening Center.
TDP2 absorb: TDP2 (human) inhibition, absorbance primary screen; O95551; recombinant TDP2, T5PNP hydrolysis, p-nitrophenol absorbance 415 nm; inhibition, % at 12.8 µM; 370,000 compounds, 0.34% hits; AID 720702;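 active = inhibition above the mean of all tested compounds plus 3 SD, set per campaign, cut at about 25% in these data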;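 note: 0% = DMSO with enzyme and 100% = buffer with substrate but no TDP2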
Target sequence (O95551 whole entry, looked up): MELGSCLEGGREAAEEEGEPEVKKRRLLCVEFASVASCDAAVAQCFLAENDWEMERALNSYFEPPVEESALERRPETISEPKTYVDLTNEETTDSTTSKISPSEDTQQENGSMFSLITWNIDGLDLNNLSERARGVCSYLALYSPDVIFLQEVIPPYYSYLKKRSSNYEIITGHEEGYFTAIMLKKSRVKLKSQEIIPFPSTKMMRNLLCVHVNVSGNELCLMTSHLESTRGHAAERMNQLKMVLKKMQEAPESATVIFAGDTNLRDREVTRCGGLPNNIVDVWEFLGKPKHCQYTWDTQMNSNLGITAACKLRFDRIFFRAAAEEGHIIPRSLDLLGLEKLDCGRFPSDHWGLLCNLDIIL
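Assay system: recombinant human TDP2 / Reagent: T5PNP substrate at 5 mM, a TopII-DNA adduct mimic / Measured by: epi absorbance from released p-nitrophenol / Evaluation: % inhibition relative to enzyme-containing and enzyme-free wells / Control set: enzyme-free and DMSO wells / Replicates: each compound tested once, singlicate / Schedule: enzyme reaction with compound for 2 h at 37 °C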
HTRA1 inhibitor: inhibitors of human serine peptidase HTRA1. Q92743. recombinant HTRA1, FP-rhodamine activity-based probe, fluorescence polarization. inhibition, % at 5.96 µM. 340,000 compounds, 0.5% hits. AID 504803; in the data active = inhibition above about 36%;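 note: 0% = enzyme with DMSO and 100% = wells lacking enzyme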
ABHD4 inh: inhibitors of mouse ABHD4; 370,000 compounds, 0.54% hits; purified mABHD4, FP-Rh probe fluorescence polarization; inhibition, % at 8.92 µM;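 active = inhibition exceeding the mean over every tested compound plus 3 SD, cut at about 30% in these data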;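 note: 0% = plate median of compound wells and 100% = S159A mutant with DMSO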
Target sequence (Q8VD66 whole entry, looked up): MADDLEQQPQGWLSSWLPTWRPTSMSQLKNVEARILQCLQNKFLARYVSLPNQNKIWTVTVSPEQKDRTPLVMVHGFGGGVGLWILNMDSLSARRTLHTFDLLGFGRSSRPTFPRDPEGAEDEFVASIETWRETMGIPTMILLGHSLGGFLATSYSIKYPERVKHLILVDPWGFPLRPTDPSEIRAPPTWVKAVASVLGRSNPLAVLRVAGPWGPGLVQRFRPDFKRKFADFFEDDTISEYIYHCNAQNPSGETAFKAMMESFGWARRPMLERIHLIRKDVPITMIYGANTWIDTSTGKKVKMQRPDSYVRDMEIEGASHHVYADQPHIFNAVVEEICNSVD
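assay system = mABHD4 protein | compound dosing = single nominal dose of 8.92 µM, 0.89% DMSO final | read-out basis = percent inhibition of probe binding, normalized to plate controls | schedule = Enzyme–compound pre-incubation 45 min, then probe 60 min, both 25 °C | detection = fluorescence polarization, excitation 525 nm, emission 598 nm, BODIPY TMR filters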
PAD4 inh: blocks human protein arginine deiminase 4 | inhibition, % at 6.36 µM | Q9UM07 | recombinant PAD4, RCA probe fluorescence polarization | 330,000 compounds, 0.41% hits;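 active = percent inhibition above a cutoff equal to the mean of all tested compounds plus 3 SD, cut at about 15% in these data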;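 note: 0% = PAD4 with RCA probe and DMSO and 100% = probe without PAD4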
TCR CD3 inh: blocks the human TCR-CD3 interaction; inhibition, % at 9.4 µM; AID 651800; 360,000 compounds, 0.37% hits; TAMRA-labeled TCR probe fluorescence, biochemical; in the data active = inhibition above about 19%;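 note: recombinant mutant TCR 2C K166C tagged with TAMRA read by polarization; 0% = receptor in buffer alone and 100% = receptor with positive control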
SIAE primary: inhibitors of human sialic acid acetylesterase SIAE; Q9HAT2; SIAE FP-Rh probe binding, fluorescence polarization; inhibition, % at 9.66 µM; 370,000 compounds, 0.69% hits; AID 1053197;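 active = inhibition above a cutoff: mean of compounds within the control limits plus 3 SD of those, cut at about 17% in these data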;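 note: 0% = plate median of compound wells and 100% = probe without SIAE protein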
ABHD4 confirm: ABHD4 (mouse) inhibition, FP confirmation; shares compounds with ABHD4 inh; purified mABHD4, FP-Rh probe fluorescence polarization; inhibition, % at 8.92 µM; 1,800 compounds, 55% hits; AID 720658;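 active = mean inhibition across replicates above the hit cutoff set in the primary screen, cut at about 30% in these data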;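 note: 0% = wild-type ABHD4 with DMSO and 100% = catalytically dead S159A mutant with DMSO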
SIAE confirm: confirmation of human SIAE inhibitors. shares compounds with SIAE primary. SIAE FP-Rh activity-based probe, fluorescence polarization. inhibition, % at 9.66 µM. 2,300 compounds, 13% hits. AID 1117263;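 active = mean inhibition of the replicates above the hit cutoff set in the primary screen, cut at about 17% in these data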;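 note: 0% = SIAE with DMSO and probe and 100% = probe without SIAE; inhibitors lower polarization as more probe stays unbound to SIAE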
Numbers without * were called inactive. An excerpt weighted towards active compounds, which were near 2% of everything screened.

How did COc1ccc(S(=O)(=O)N/N=C(/C)c2ccncc2)c(OC)c1 do in these assays?
TDP2 absorb: 11; HTRA1 inhibitor: 7; ABHD4 inh: 71*; PAD4 inh: 8; TCR CD3 inh: -12; SIAE primary: 7; ABHD4 confirm: 5

What do the screens show for `O=C(NNc1c2ccccc2nc2ccccc12)c1ccc(O)cc1O`?
TDP2 absorb: 5; HTRA1 inhibitor: 26; ABHD4 inh: 35*; PAD4 inh: -4; TCR CD3 inh: -6; SIAE primary: 28*; ABHD4 confirm: 62*; SIAE confirm: 10

Results for COc1cccc(OC)c1C(=O)Nc1ccc(N2CCCC2)cc1 ?
TDP2 absorb: 6; HTRA1 inhibitor: 4; ABHD4 inh: 33*; PAD4 inh: 2; TCR CD3 inh: 2; SIAE primary: 9; ABHD4 confirm: 38*

What do the screens show for `Nc1[nH]c(C(=O)c2ccc(Br)cc2)c(-c2ccc(Cl)cc2[N+](=O)[O-])c1C(=O)NCCc1c[nH]c2ccccc12`?
TDP2 absorb: -6; ABHD4 inh: 40*; TCR CD3 inh: 14; SIAE primary: 20*; ABHD4 confirm: 29; SIAE confirm: 5

Results for COc1ccc(CCNc2ccc(C(=O)O)cc2[N+](=O)[O-])cc1OC ?
TDP2 absorb: 1; HTRA1 inhibitor: -17; ABHD4 inh: 45*; PAD4 inh: -5; TCR CD3 inh: 7; SIAE primary: 5; ABHD4 confirm: 43*

Results for CC(C)N1C(=O)CC(Nc2ccc(N3CCOCC3)cc2)C1=O (centres undefined) ?
TDP2 absorb: 19; HTRA1 inhibitor: 10; ABHD4 inh: 33*; PAD4 inh: 11; TCR CD3 inh: 2; SIAE primary: 21*; ABHD4 confirm: 42*; SIAE confirm: 3

Results for OC(CNCc1ccccc1)Cn1ccc2ccccc21 (centres undefined) ?
TDP2 absorb: -3; HTRA1 inhibitor: 0; ABHD4 inh: 12; PAD4 inh: 1; TCR CD3 inh: -8; SIAE primary: 0

What do the screens show for `O=C(Nc1ccc(Cl)cc1)N1CCSC1=NCc1ccccc1`?
TDP2 absorb: 2; HTRA1 inhibitor: 5; ABHD4 inh: 2; PAD4 inh: -2; TCR CD3 inh: -10; SIAE primary: -11

Results for COc1ccc(C(=O)NC2CCN(C(=O)NCc3ccccc3)CC2)cc1 ?
TDP2 absorb: 1; HTRA1 inhibitor: 4; ABHD4 inh: -5; PAD4 inh: -2; TCR CD3 inh: 3; SIAE primary: 7

What do the screens show for `CC[C@H](CCCCCCCn1ccc2ccccc21)CCC(=O)N(c1ccccc1)c1ccccc1`?
TDP2 absorb: -8; ABHD4 inh: -1; SIAE primary: 5

Results for Nc1ccc2ccc(N)cc2c1 ?
TDP2 absorb: 0; ABHD4 inh: 35*; TCR CD3 inh: -4; SIAE primary: 8; ABHD4 confirm: 1

Results for CCc1nc2ccc(C(=O)NC3CCN(Cc4ccccc4)CC3)cn2c1N(CC)Cc1cccc(Br)c1 ?
TDP2 absorb: -2; ABHD4 inh: 14; TCR CD3 inh: -1; SIAE primary: 1

What do the screens show for `COc1ccc(CNc2cccc3[nH]c(C(F)(F)F)nc23)cc1`?
TDP2 absorb: -3; HTRA1 inhibitor: 18; ABHD4 inh: 15; PAD4 inh: -2; TCR CD3 inh: 2; SIAE primary: 15

What do the screens show for `COc1cccc(/C=N/NC(=O)c2cc3c(OC)ccc(OC)c3[nH]2)c1O`?
TDP2 absorb: 3; HTRA1 inhibitor: 25; ABHD4 inh: 37*; PAD4 inh: -4; TCR CD3 inh: 12; SIAE primary: 34*; ABHD4 confirm: 62*; SIAE confirm: 9

What do the screens show for `O=C(CSc1nc2ccccc2nc1N1CCCCC1)NCc1ccc(Cl)cc1Cl`?
TDP2 absorb: -1; ABHD4 inh: -1; SIAE primary: -2

Results for CCN(CCNCC(O)COc1ccccc1C(C)C)c1cccc(C)c1 (centres undefined) ?
TDP2 absorb: 0; HTRA1 inhibitor: 14; ABHD4 inh: 32*; PAD4 inh: 0; TCR CD3 inh: 3; SIAE primary: 3; ABHD4 confirm: 41*

What do the screens show for `N=C1S/C(=C\c2cccc3ccccc23)C(=O)N1c1ccc(F)cc1`?
TDP2 absorb: 4; HTRA1 inhibitor: -29; ABHD4 inh: -12; PAD4 inh: 0; TCR CD3 inh: 2; SIAE primary: -18

How did C/C(=N/Nc1ccc(C(=O)O)cc1)c1ccc2c(c1)Nc1ccccc1S2 do in these assays?
TDP2 absorb: -6; HTRA1 inhibitor: 23; ABHD4 inh: 56*; TCR CD3 inh: 7; SIAE primary: 17*; ABHD4 confirm: 81*; SIAE confirm: 28*

What do the screens show for `O=C(CC1Nc2ccccc2NC1=O)Nc1cc(Cl)cc(Cl)c1` (centres undefined)?
TDP2 absorb: -8; HTRA1 inhibitor: -12; ABHD4 inh: 1; PAD4 inh: -1; TCR CD3 inh: -1; SIAE primary: -1

How did CCCCNC(=O)C1(C)CCC(=O)N1CCOc1ccccc1 (centres undefined) do in these assays?
TDP2 absorb: -9; ABHD4 inh: 5; TCR CD3 inh: -2; SIAE primary: 3

How did O=C(Nc1sc(-c2ccccc2)cc1C(=O)O)c1ccccc1 do in these assays?
TDP2 absorb: 9; HTRA1 inhibitor: -16; ABHD4 inh: 36*; PAD4 inh: -1; TCR CD3 inh: 1; SIAE primary: -80; ABHD4 confirm: 37*

Results for CCOC(=O)C1=C(N)n2c(s/c(=C/c3ccco3)c2=O)=C(C(=O)OC)C1c1ccco1 (centres undefined) ?
TDP2 absorb: 8; HTRA1 inhibitor: 9; ABHD4 inh: 39*; PAD4 inh: -8; TCR CD3 inh: 3; SIAE primary: 8; ABHD4 confirm: -7

How did CCN(CCO)c1nc(SC)nc2c1sc1nc(-c3ccco3)c3c(c12)CCC3 do in these assays?
HTRA1 inhibitor: -17; PAD4 inh: -2

What do the screens show for `COc1ccc(OC)c(NC(=O)c2nnn(CC(=O)Nc3ccc4c(c3)OCO4)c2N)c1`?
HTRA1 inhibitor: 0; PAD4 inh: -3
